# Source: PubChem BioAssay (several laboratories)
# Only some compounds are listed: those with a hit (about 2% of all), similar ones and a draw of the others.
# FLuc act counter – firefly luciferase counter-screen for stimulation assays | P08659 | ATPlite luciferase biochemical, luminescence, 10 min; 0 = ATP-free wells, 1 = DMSO control | activation factor at 10 µM | 200,000 tested, under 10 active;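 active = luciferase activation factor, scaled between plate controls, of at least 2 with compound at 10 µM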
# Target sequence (P08659 whole entry, looked up): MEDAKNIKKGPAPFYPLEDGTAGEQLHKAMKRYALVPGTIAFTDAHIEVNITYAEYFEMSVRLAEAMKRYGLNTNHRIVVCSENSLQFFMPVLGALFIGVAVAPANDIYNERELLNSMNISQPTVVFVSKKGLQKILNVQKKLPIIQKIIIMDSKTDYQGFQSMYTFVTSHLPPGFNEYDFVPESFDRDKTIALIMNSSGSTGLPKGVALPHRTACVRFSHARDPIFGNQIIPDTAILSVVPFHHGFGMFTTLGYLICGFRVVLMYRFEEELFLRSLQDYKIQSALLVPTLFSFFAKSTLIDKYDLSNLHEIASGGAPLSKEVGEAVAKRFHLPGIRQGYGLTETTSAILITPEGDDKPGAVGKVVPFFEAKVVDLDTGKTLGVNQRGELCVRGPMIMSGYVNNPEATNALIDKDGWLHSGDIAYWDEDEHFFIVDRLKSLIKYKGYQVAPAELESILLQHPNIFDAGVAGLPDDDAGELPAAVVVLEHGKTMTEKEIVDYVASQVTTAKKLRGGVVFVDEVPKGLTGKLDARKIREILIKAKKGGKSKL
#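 Assay system – cell-free luciferase reagent · Medium – PBS-based ATP solution · Dosing – test compounds dosed from 2 mM stocks in 100% DMSO · Timing – 10 min, room temperature · Technique – light output (luminescence) · Measure – luminescence gain marking luciferase activators · Controls – No-ATP low control, compound-free enzyme-plus-ATP high control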
# FLuc inh counter – counter-screen for luciferase assay inhibitors: firefly luciferase inhibition; P08659; ATPLite firefly luciferase biochemical luminescence, 10 min; inhibition, % at 10 µM; 200,000 compounds, 1.5% hits; AID 1006;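 active = inhibition above about 50% when tested at 10 µM, limit read from the data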
# C8 TRAIL sens – caspase-8 TRAIL sensitization; inhibition (viability loss, TRAIL sensitization), % at 10 µM; NB7+C8 cells + TRAIL, ATPlite viability luminescence; 360,000 compounds, 1% hits;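 active = compounds causing at least 50% loss of cell viability in the single-dose screen, relative to plate controls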
# PPC-1+TRAIL kill – kills PPC-1 cancer cells in the presence of TRAIL. PPC-1 cells + TRAIL, ATPLite viability luminescence. cell killing (% activity), % at 4 µM or 5 µM. 220,000 compounds, 0.41% hits. AID 1443;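 active = cell killing above 50% in the first pass at 4 µM, then a duplicate retest at 5 µM averaging 50% or more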;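 note: plate controls were cells with TRAIL plus DMSO for no effect and medium-only wells lacking cells for full effect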
# HSP90 refold inh – HSP90 refolding inhibition in rabbit reticulocyte lysate; luciferase refolding luminescence, 3 h; inhibition, % at 5.6 µM; 290,000 compounds, 0.91% hits; AID 1789;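 active = inhibition above the screen-wide mean plus 3 SD, computed separately per campaign, cut at about 16% in these data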;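 note: 0% = DMSO wells and 100% = 60 µM geldanamycin wells; inhibitors lower the luminescence because luciferase stays unfolded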
# Starred values were filed as active, the others as inactive; . = not tested or not shown.
SMILES,FLuc act counter,FLuc inh counter,C8 TRAIL sens,PPC-1+TRAIL kill,HSP90 refold inh
COc1cc(C(=O)NC2CCCC(C)C2C)ccc1OCC(=O)N1CCOCC1 (stereo unspecified),.,.,-9,.,.
COc1ccc(/C(N)=N/OC(=O)CSc2ccccc2)cc1,1,3,5,-18,4
O=C(O)c1ccccc1C=NNc1ccccn1,.,.,-2,.,.
Cc1nc2c(o1)C(=O)c1ccccc1C2=Nc1ccccc1,.,.,95*,.,.
NC(=NC(=O)c1ccccc1)N1N=CCC1c1ccccc1 (stereo unspecified),1,-1,6,-2,-4
CC(C)C(=O)N1CCCC1(C)C(=O)Nc1cccc(Oc2ccccc2)c1 (stereo unspecified),.,.,-10,.,.
CC(C)n1c(/N=C/c2c[nH]c3ccccc23)nc2ccccc21,0.7,33,1,-17,7
COc1ccc(-c2nnc(N)s2)cc1,0.7,26,12,23,-1
O=C(COC(=O)c1ccc2c(c1)C(=O)N(c1cccc3ncccc13)C2=O)c1ccc(Cl)cc1,1,-2,8,12,-3
O=C(CCCc1nc(-c2ccccc2Cl)no1)NC1CCCC1,.,.,2,.,9
O=C1NC[C@@H](CCCCN2C[C@H](Cc3ccc(O)cc3)N(CCC3CCCCC3)C(=O)C2=O)N(CC2CCCCC2)C1=O,.,.,-4,.,.
O=C(NCc1cc(Cl)cc(Cl)c1)c1ccc2nc(COCCO)[nH]c2c1,.,.,-3,.,.
COc1cc(/C=N/NC(=O)c2nnn(-c3nonc3N)c2C)ccc1OCc1ccc(Cl)cc1,.,.,56*,.,.
CCN(CC)c1ccc(NC(=O)Nc2cccc(C(C)=O)c2)cc1,0.5,52*,32,42,0
CCOC(=O)c1c(C)oc2c(F)c(F)c(F)c(F)c2c1=O,1,-5,94*,21,0
Cc1ccc(-c2nn(-c3ccccc3)cc2C=O)o1,0.4,62*,21,17,-1
CCN(CC)c1ccc(/C=C/c2ccc3ccc(OC)cc3[n+]2CC)cc1,.,.,57*,.,1
CC(C)(C)OC(=O)NCCCCCc1cn([C@@H](CO)C(=O)NCCCCCCCCCCC(=O)N2CCN(C(=O)OC(C)(C)C)CC2)nn1,.,.,60*,.,.
CC(=O)NCC(=O)OC(C(=O)c1ccccc1)c1ccc(Cl)cc1 (stereo unspecified),1,-3,5,-7,0
O=C(O)c1cc(-c2c[nH]c3ccccc23)nc2cc3ccccc3cc12,.,.,52*,22,-2
Cc1ccc(N/C=C/C(=O)c2ccc(C)cc2)cc1,0.5,51*,32,24,4
CCCC(=O)N1CCC1(C)C(=O)NS(=O)(=O)c1ccccc1Cl (stereo unspecified),.,.,-9,.,.
Cc1ccc(/C=C/C(=O)N2CCc3ccccc32)o1,0.2,75*,17,0,2
O=C(NC(=S)Nc1ccc(Br)cn1)c1cncc(Br)c1,0.6,42,16,1,1
CCOc1ccc(OCc2ccc(C(=O)NN)o2)cc1,.,.,6,27,16*
SMILES,FLuc act counter,FLuc inh counter,C8 TRAIL sens,PPC-1+TRAIL kill,HSP90 refold inh
O=C(N=Nc1ccc(NOC(=O)c2ccccc2Br)cc1)c1ccccc1O,0.4,61*,.,48,1
COc1ccc(-c2[nH]nc3c2C(c2ccsc2)C(C#N)=C(N)O3)cc1 (stereo unspecified),1,-4,-22,19,6
O=C1C2C3C=CC(CC3)C2C(=O)N1/N=C/c1ccc(O)c(O)c1 (stereo unspecified),0.6,42,13,0,-5
COc1cc(NC(=O)c2cccnc2)c(Cl)cc1NC(=O)c1ccc(Cl)cc1,.,.,-6,.,-2
O=C(NCCC1=CCCCC1)c1coc(=O)c(Br)c1,1,-5,53*,10,2
CCc1ccc(-c2cc3c(=O)n(CC(=O)NCCCN4CCN(C)CC4)ncn3n2)cc1,.,.,59*,.,10
Cc1ccc(/C=C/C(=O)c2nc3ccccc3[nH]2)cc1,0.1,94*,46,15,11
CCS(=O)(=O)c1ncc(Cl)c(C(=O)Nc2ccc(S(=O)(=O)N3CCCC(C)C3)cc2)n1 (stereo unspecified),.,.,96*,.,1
O=C(Nc1nc2c(s1)CCCC2)C1COc2ccccc2O1 (stereo unspecified),0.6,43,34,19,51*
CCOc1ccc(-n2nnnc2-c2nc3ccccc3s2)cc1,0.7,34,63*,19,12
C#Cc1ccccc1OCCCN1CCC(C(O)(c2ccccc2)c2ccccc2)CC1,.,.,93*,.,.
Cc1ccc2c(c1)N=C(c1ccccc1)CC(C(Cl)Cl)=N2,.,.,58*,39,12
Cc1ccc(-c2noc(-c3cc4ccccc4oc3=O)n2)cc1,1,1,7,15,-2
Cc1[nH]n(-c2ccccc2)c(=O)c1/C=N\NC(=O)C1COc2ccccc2O1 (stereo unspecified),0.1,93*,85*,72*,4
C/C(=N\NC(=O)c1csc(C)c1C)c1ccco1,0.2,79*,55*,41,-5
COC(=O)c1ccc(/C=C2/SC(=S)N(CCCC(=O)Nc3ccccn3)C2=O)cc1,1,1,-1,20,3
Cc1cc(/C=N/NC(=O)COc2cccc3cccnc23)c(C)n1-c1ccc(O)cc1,0.4,57*,-11,14,5
COc1ccc(Br)cc1/C=N/Nc1cccc(C(=O)O)c1,1,-3,-1,7,4
O=C(Nc1sc2c(c1C(=O)O)CCCCC2)c1ccccc1F,0.4,61*,20,42,3
Oc1cccc(-c2nnc(-c3cccc(O)c3)nn2)c1,.,.,88*,.,.
CCOC(=O)c1sc2nc(-c3cccnc3)ccc2c1N,0.2,77*,59*,42,2
COc1ccc(C(=O)O/N=C(\N)c2ccccc2Cl)cc1OC,.,.,78*,.,1
CN=c1scc(C)n1/N=C/c1cc(Br)c(O)c(Br)c1,0.7,32,4,10,2
O=C(c1ccco1)N1CCN(C(=O)C2CCCN(S(=O)(=O)Cc3ccccc3)C2)CC1 (stereo unspecified),1,-3,3,12,-2
COc1ccc(Cl)cc1NC(=O)c1cc(-c2ccccc2O)n[nH]1,1,2,15,35,0
SMILES,FLuc act counter,FLuc inh counter,C8 TRAIL sens,PPC-1+TRAIL kill,HSP90 refold inh
CCC(=O)Nc1nc2ccc(S(C)(=O)=O)cc2s1,1,-4,5,1,-4
CCC(=O)Nc1nn(CC(C)C)c2nc3ccc(C)cc3cc12,.,.,-5,.,2
C=C(C)CSc1nnc2n(Cc3ccccc3)c(=O)c3c4c(sc3n12)CCC4,1,-3,85*,9,-3
CCOc1ccc(-c2nnc(-c3ccccc3)o2)cc1,0.3,75*,58*,27,13
Cc1cc(C(=O)N/N=C2\CCCC(=O)C2)c(C)o1,.,.,-27,.,.
COC1=C(OC)C(=O)C(CCCCCCCCCCO)=C(C)C1=O,1,2,-12,10,27*
COCC1CCCN(C(=O)c2ccc3oc(Cc4ccc(Cl)cc4)nc3c2)C1 (stereo unspecified),.,.,6,.,-3
CN=c1scc(-c2ccccc2F)n1/N=C/c1ccc[nH]1,0,97*,88*,44,85*
COC(=O)c1ccc(CNC(=O)C2CCC(=O)N(CCN3CCOCC3)C2)cc1 (stereo unspecified),.,.,-20,.,2
COC(=O)c1cn(-c2nc3ccccc3s2)nn1,.,.,-2,.,.
Cc1cc(C=C2C(=O)c3ccccc3C2=O)c(C)n1-c1ccc(C(=O)O)cc1,1.1,-7,6,8,0
O=C(/C=C/c1cccnc1)/C=C/c1cccnc1,.,.,51*,29,5
